Reference: ChEMBL document CHEMBL3286113, “New potent antibacterial oxazolidinone (MRX-I) with an improved class safety profile” (J Med Chem, 2014)
In brackets after ≈: the same amount, converted by molar mass.

What was measured:
Rattus norvegicus [1] = experiment: Toxicity in female rat assessed as effect on hemoglobin level at 100 mg/kg/day, po bid administered for 4 weeks (reference value: 141.8 g/L); type: organism-based; set-up: route oral; settings: in vivo, 672 h
Rattus norvegicus [2] = experiment: Drug uptake in rat at 20 to 300 mg/kg/day, po bid administered for 4 weeks measured after day 28; type: ADME, organism-based; set-up: route oral; settings: in vivo, 672 h
In short: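 Rats, 10 per sex per group, dosed orally twice daily at 20, 100 and 200 mg/kg/day for 4 weeks, then a 4-week recovery. The top dose was raised to 300 mg/kg/day on day 15. Toxicokinetic blood samples were drawn on days 1, 14 and 28.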

Enterococcus faecalis [3] = experiment: Bacteriostatic activity against vancomycin-sensitive Enterococcus faecalis; type: functional
Staphylococcus aureus [4] = experiment: Antibacterial activity against Staphylococcus aureus measured after 7 serial passages; type: functional
Streptococcus pneumoniae = experiment: Antibacterial activity against penicillin-resistant Streptococcus pneumoniae isolate 0613 in po dosed mouse systemic infection model; type: functional; settings: isolate 0613, po
[5] = Oral bioavailability in mouse; type: ADME, organism-based; settings: in vivo
Staphylococcus aureus [6] = experiment: Antibacterial activity against methicillin-sensitive Staphylococcus aureus ATCC 29213; type: functional
Staphylococcus aureus [7] = experiment: Antibacterial activity against Staphylococcus aureus measured after 5 serial passages; type: functional
Staphylococcus aureus [8] = experiment: Antibacterial activity against Staphylococcus aureus measured after 9 serial passages; type: functional
[9] = AUC (0 to 24 hrs) in human at 600 mg, po administered as single dose with meal measured on day 15; type: ADME, organism-based; set-up: time < 24 hr, dose 600 mg, route oral; settings: plasma
In short: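 Randomized, double-blind, placebo-controlled multiple-dose study in 32 healthy subjects (half male, half female). Subjects took 28 oral doses of 600 or 800 mg over 15 days, each with a meal. A single dose was given on days 1 and 15 for full PK, and doses were given Q12h from day 2 to day 14. AUC0−24 was measured on days 1 and 15.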

Cytochrome P450 1A2 = Cytochrome P450 1A2 (Homo sapiens, UniProt P05177); experiment: Inhibition of CYP1A2 (unknown origin) at 1 to 200 uM; type: ADME
Enterococcus faecium [10] = experiment: Bacteriostatic activity against vancomycin-sensitive Enterococcus faecium; type: functional
Rattus norvegicus [11] = experiment: Toxicity in female rat assessed as effect on lymphocyte count at 200 to 300 mg/kg/day, po bid administered for 4 weeks (reference value: 74.8%); type: organism-based; set-up: route oral; settings: in vivo, 672 h
[12] = Half life in po dosed dog; type: ADME, organism-based, Canis lupus familiaris; settings: in vivo
[13] = Tmax in male rat at 5 mg/kg, po; type: ADME, organism-based; set-up: dose 5 mg/kg, route oral; settings: in vivo
In short: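 Male and female rats received single oral doses of 5, 15 or 45 mg/kg, with 5 mg/kg iv as a reference arm. Tmax was read from the plasma concentration–time profile for each gender.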

Rattus norvegicus [14] = experiment: Toxicity in female rat assessed as effect on reticulocyte count at 200 to 300 mg/kg/day, po bid administered for 4 weeks (reference value: 1.48%); type: organism-based; set-up: route oral; settings: in vivo, 672 h
[15] = Cmax in human at 800 mg, po administered as single dose with meal measured on day 1; type: ADME, organism-based; set-up: dose 800 mg, route oral; settings: in vivo
In short: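 Randomized, double-blind, placebo-controlled multiple-dose study in 32 healthy subjects, half male and half female. Each dose was taken with a meal, at 600 or 800 mg, 28 doses over 15 days. A single dose on days 1 and 15 gave full PK; BID (Q12h) dosing ran on days 2–14.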

[16] = AUC (0 to infinity) in human at 900 mg, po administered as single dose at 30 mins post fat meal; type: ADME, organism-based; set-up: dose 900 mg, time infinity, route oral; settings: plasma
In short: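 Crossover study in 12 subjects (6 of each gender). Each received a single oral 900 mg dose either fasting or 30 min after a fat-containing meal, and AUC0−inf was determined.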

Streptococcus pyogenes = experiment: Antibacterial activity against Streptococcus pyogenes; type: functional
Enterococcus faecium [17] = experiment: Bacteriostatic activity against vancomycin-resistant Enterococcus faecium; type: functional
Staphylococcus aureus [18] = experiment: Antibacterial activity against Staphylococcus aureus measured after 1 serial passage; type: functional
Staphylococcus aureus [19] = experiment: Potency index, ratio of linezolid MIC90 to compound MIC90 for methicillin-resistant Staphylococcus aureus; type: functional
[20] = Half life in female rat at 45 mg/kg, po; type: ADME, organism-based; set-up: dose 45 mg/kg, route oral; settings: in vivo
[21] = system: Staphylococcus epidermidis; experiment: Antibacterial activity against methicillin-resistant Staphylococcus epidermidis; type: functional
[22] = Tmax in human at 600 mg, po administered as single dose with meal measured on day 1; type: ADME, organism-based; settings: in vivo
In short: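 Randomized, double-blind, placebo-controlled multiple-dose study in 32 healthy subjects, half male and half female. Dosing was 600 or 800 mg orally with a meal, 28 doses over 15 days. A single dose was given on days 1 and 15 for full PK, with Q12h (BID) dosing on days 2−14.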

Staphylococcus aureus [23] = experiment: Antibacterial activity against Staphylococcus aureus measured after 8 serial passages; type: functional
[24] = AUC (0 to t) in male rat at 5 mg/kg, po; type: ADME, organism-based; set-up: dose 5 mg/kg, route oral; settings: plasma
In short: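 Rat PK by gender, with single oral doses of 5, 15 and 45 mg/kg and an iv dose of 5 mg/kg. Tmax, Cmax, T1/2 and AUC0−t were reported per gender.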

Enterococcus faecalis [25] = experiment: Antibacterial activity against vancomycin-resistant Enterococcus faecalis isolate EFL 4041 in po dosed mouse systemic infection model; type: functional; settings: isolate EFL 4041, po
[26] = Cmax in female rat at 15 mg/kg, po; type: ADME, organism-based; set-up: dose 15 mg/kg, route oral; settings: in vivo
Rattus norvegicus [27] = experiment: Toxicity in female rat assessed as effect on WBC count at 200 to 300 mg/kg/day, po bid administered for 4 weeks (reference value: 3.66 x 10^9/L); type: organism-based; set-up: route oral; settings: in vivo, 672 h
[28] = Half life in male rat at 5 mg/kg, po; type: ADME, organism-based; set-up: dose 5 mg/kg, route oral; settings: in vivo
[29] = Tmax in po dosed dog; type: ADME, organism-based, Canis lupus familiaris; settings: in vivo
[30] = system: Staphylococcus epidermidis; experiment: Antibacterial activity against methicillin-sensitive Staphylococcus epidermidis; type: functional
Rattus norvegicus [31] = experiment: Toxicity in female rat assessed as effect on RBC count at 200 to 300 mg/kg/day, po bid administered for 4 weeks (reference value: 7.28 x 10^12/L); type: organism-based; set-up: route oral; settings: in vivo, 672 h
Enterococcus = experiment: Bacteriostatic activity against vancomycin-sensitive Enterococcus; type: functional
Homo sapiens = experiment: Toxicity in human assessed as change in RBC count at 600 to 800 mg, po administered as single dose with meal on day 1 and day 15 followed by bid with meal on day 2 to day 14 measured during compound treatment; type: organism-based; settings: in vivo
Staphylococcus aureus [32] = experiment: Antibacterial activity against methicillin-sensitive Staphylococcus aureus ATCC 29213 in mouse thigh infection model assessed as reduction of log10 CFU per thigh at 20 mg/kg, po; type: functional
In short: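 Mouse thigh infection with S. aureus ATCC29213 (MSSA), 10 animals per dosing group. Oral doses were 5, 10, 20, 40 and 80 mg/kg. The read-out was log CFU per thigh after treatment, and the reduction (ΔLogCFU/thigh) was reported.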

[33] = AUC (0 to 24 hrs) in female rat at 100 mg/kg/day, po bid administered for 4 weeks; type: ADME, organism-based; set-up: time < 24 hr, dose 100 mg/kg/day, route oral; settings: plasma
In short: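 Repeat-dose toxicity study in rats (10/gender/group) dosed orally twice daily for 4 weeks, then a 4-week recovery period; the top dose was raised from 200 to 300 mg/kg/day on day 15. Blood was taken on days 1, 14 and 28 for toxicokinetics, and AUC0−24 was reported for females.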

Sequence of Cytochrome P450 1A2 (P05177 whole entry): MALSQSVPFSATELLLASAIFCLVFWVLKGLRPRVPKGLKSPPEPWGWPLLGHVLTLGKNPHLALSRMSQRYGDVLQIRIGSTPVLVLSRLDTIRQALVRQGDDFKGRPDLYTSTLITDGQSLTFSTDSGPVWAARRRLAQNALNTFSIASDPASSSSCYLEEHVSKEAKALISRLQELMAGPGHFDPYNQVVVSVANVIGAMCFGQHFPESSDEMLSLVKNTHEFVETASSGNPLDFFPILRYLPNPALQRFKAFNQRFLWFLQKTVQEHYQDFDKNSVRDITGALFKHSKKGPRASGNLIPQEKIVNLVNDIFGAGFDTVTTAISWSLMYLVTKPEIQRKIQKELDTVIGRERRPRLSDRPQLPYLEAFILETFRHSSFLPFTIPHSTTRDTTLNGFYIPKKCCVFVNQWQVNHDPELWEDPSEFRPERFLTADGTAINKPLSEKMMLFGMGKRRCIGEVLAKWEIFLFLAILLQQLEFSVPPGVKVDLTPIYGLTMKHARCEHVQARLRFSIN

O=C1C=CN(c2c(F)cc(N3C[C@H](CNc4ccon4)OC3=O)c(F)c2F)CC1 [CONTEZOLID]
Activity (Rattus norvegicus [1]): 134.8 g/L
Drug uptake (Rattus norvegicus [2]): Not Active
MIC50 (Enterococcus faecalis [3]): 1 µg/mL (≈ 2.45 µM)
MIC90 (Enterococcus faecalis [3]): 1 µg/mL (≈ 2.45 µM)
MIC (Staphylococcus aureus [4]): 2 µg/mL (≈ 4.9 µM)
ED50 (Streptococcus pneumoniae): 10.5 mg/kg
bioavailability [5]: 69%
MIC (Staphylococcus aureus [6]): 1 µg/mL (≈ 2.45 µM)
MIC (Staphylococcus aureus [7]): 2 µg/mL (≈ 4.9 µM)
MIC (Staphylococcus aureus [8]): 2 µg/mL (≈ 4.9 µM)
AUC(0-t) at 24 h [9]: 72900 ng·h/mL
inhibition (INH) (Cytochrome P450 1A2): Not Active
MIC50 (Enterococcus faecium [10]): 1 µg/mL (≈ 2.45 µM)
MIC90 (Enterococcus faecium [10]): 1 µg/mL (≈ 2.45 µM)
Activity (Rattus norvegicus [11]): 71.8%
half-life [12]: 180 min
Tmax [13]: 30 min
Activity (Rattus norvegicus [14]): 1.26%
Cmax [15]: 27800 ng/mL
AUC(0-inf) [16]: 141 µg·h/mL
MIC50 (Streptococcus pyogenes): 0.5 µg/mL (≈ 1.22 µM)
MIC90 (Streptococcus pyogenes): 1 µg/mL (≈ 2.45 µM)
MIC (Enterococcus faecium [17]): 1 µg/mL (≈ 2.45 µM)
MIC50 (Enterococcus faecium [17]): 1 µg/mL (≈ 2.45 µM)
MIC90 (Enterococcus faecium [17]): 1 µg/mL (≈ 2.45 µM)
MIC (Staphylococcus aureus [18]): 2 µg/mL (≈ 4.9 µM)
Ratio (Staphylococcus aureus [19]): 2
half-life [20]: 112 min
MIC50 [21]: 0.25 µg/mL (≈ 0.612 µM)
MIC90 [21]: 0.5 µg/mL (≈ 1.22 µM)
Tmax [22]: 39 min
MIC (Staphylococcus aureus [23]): 2 µg/mL (≈ 4.9 µM)
AUC(0-t) [24]: 10200 ng·h/mL
ED50 (Enterococcus faecalis [25]): 6.2 mg/kg
Cmax [26]: 17200 ng/mL
Activity (Rattus norvegicus [27]): 2.72 ×10⁹ /L
half-life [28]: 64.8 min
Tmax [29]: 30 min
MIC [30]: 0.25 µg/mL (≈ 0.612 µM)
MIC50 [30]: 0.25 µg/mL (≈ 0.612 µM)
MIC90 [30]: 0.5 µg/mL (≈ 1.22 µM)
Activity (Rattus norvegicus [31]): 5.77 ×10¹² /L
MIC50 (Enterococcus): 1 µg/mL (≈ 2.45 µM)
MIC90 (Enterococcus): 1 µg/mL (≈ 2.45 µM)
Activity (Homo sapiens): Non-toxic
deltalog10CFU (Staphylococcus aureus [32]): 3.33
AUC at 24 h [33]: 319 µg·h/mL
